# Assay results reported in ChEMBL document CHEMBL4689842, “EUbOPEN Chemogenomics Library wave 1” (2021).
# Tested on: Fibroblast
# Experiment: Multiplex assay against human fibroblast
# Format: toxicity, cell-based
# In short: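 Tubulin, mitochondrial-mass and membrane-permeability phenotypes are per cents of healthy-nucleus cells. Cells were gated by CellPathfinder machine learning into Hoechst high-intensity objects or normal cells, normal cells into healthy, pyknosed or fragmented nuclei, and pyknosed cells into mitotic or apoptotic. Before that, live cells stained at seeding with Hoechst33342, BioTracker Green Microtubule Cytoskeleton Dye, MitoTracker Red and Annexin V Alexa Fluor 680 were imaged on a CQ1 microscope at 37°C and 5% CO2 after compound addition.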
# [1] = 12 h, 1 µM, compound concentration 1 uM, replicate 1
# [2] = 12 h, 1 µM, compound concentration 1 uM, replicate 2
# [3] = 12 h, 10 µM, compound concentration 10 uM, replicate 1
# [4] = 12 h, 10 µM, compound concentration 10 uM, replicate 2
# [5] = 24 h, 1 µM, compound concentration 1 uM, replicate 1
# [6] = 24 h, 1 µM, compound concentration 1 uM, replicate 2
# [7] = 24 h, 10 µM, compound concentration 10 uM, replicate 1
# [8] = 24 h, 10 µM, compound concentration 10 uM, replicate 2
# [9] = 48 h, 1 µM, compound concentration 1 uM, replicate 1
# [10] = 48 h, 1 µM, compound concentration 1 uM, replicate 2
# [11] = 48 h, 10 µM, compound concentration 10 uM, replicate 1
# [12] = 48 h, 10 µM, compound concentration 10 uM, replicate 2
structure (smiles),measurement,setting,value
O=C(Nc1ccc(-c2ccnc(Nc3ccc(N4CCOCC4)cc3)n2)cc1)[C@@H]1CCCN1,Population Apoptotic (%),[1],58%
same,Population Fragmented Nuclei (%),[1],25%
same,Population Healthy Nuclei (%),[1],41%
same,Population Hoechst High Intensity Objects (%),[1],13%
same,Population Membrane Permeable-Phenotype (%),[1],36%
same,Population Mitochondria Different-Phenotype (%),[1],11%
same,Population Mitotic Cells (%),[1],41%
same,Population Normal (%),[1],87%
same,Population Pyknosed Nuclei (%),[1],33%
same,Population Tubulin-Different-Phenotype (%),[1],47%
same,Total Cell Count,[1],100
same,Population Apoptotic (%),[2],33%
same,Population Fragmented Nuclei (%),[2],13%
same,Population Healthy Nuclei (%),[2],76%
same,Population Hoechst High Intensity Objects (%),[2],7%
same,Population Membrane Permeable-Phenotype (%),[2],4%
same,Population Mitochondria Different-Phenotype (%),[2],10%
same,Population Mitotic Cells (%),[2],66%
same,Population Normal (%),[2],92%
same,Population Pyknosed Nuclei (%),[2],10%
same,Population Tubulin-Different-Phenotype (%),[2],10%
same,Total Cell Count,[2],65
same,Population Apoptotic (%),[3],39%
same,Population Fragmented Nuclei (%),[3],35%
same,Population Healthy Nuclei (%),[3],30%
same,Population Hoechst High Intensity Objects (%),[3],13%
same,Population Membrane Permeable-Phenotype (%),[3],28%
same,Population Mitochondria Different-Phenotype (%),[3],25%
same,Population Mitotic Cells (%),[3],60%
same,Population Normal (%),[3],86%
same,Population Pyknosed Nuclei (%),[3],33%
same,Population Tubulin-Different-Phenotype (%),[3],74%
same,Total Cell Count,[3],146
same,Population Apoptotic (%),[4],77%
same,Population Fragmented Nuclei (%),[4],7%
same,Population Healthy Nuclei (%),[4],77%
same,Population Hoechst High Intensity Objects (%),[4],5%
same,Population Membrane Permeable-Phenotype (%),[4],8%
same,Population Mitochondria Different-Phenotype (%),[4],28%
same,Population Mitotic Cells (%),[4],22%
same,Population Normal (%),[4],94%
same,Population Pyknosed Nuclei (%),[4],14%
same,Population Tubulin-Different-Phenotype (%),[4],44%
same,Total Cell Count,[4],65
same,Population Apoptotic (%),[5],52%
same,Population Fragmented Nuclei (%),[5],24%
same,Population Healthy Nuclei (%),[5],52%
same,Population Hoechst High Intensity Objects (%),[5],9%
same,Population Membrane Permeable-Phenotype (%),[5],22%
same,Population Mitochondria Different-Phenotype (%),[5],6%
same,Population Mitotic Cells (%),[5],47%
same,Population Normal (%),[5],91%
same,Population Pyknosed Nuclei (%),[5],23%
same,Population Tubulin-Different-Phenotype (%),[5],35%
same,Total Cell Count,[5],100
same,Population Apoptotic (%),[6],60%
same,Population Fragmented Nuclei (%),[6],7%
same,Population Healthy Nuclei (%),[6],85%
same,Population Hoechst High Intensity Objects (%),[6],6%
same,Population Membrane Permeable-Phenotype (%),[6],3%
same,Population Mitochondria Different-Phenotype (%),[6],19%
same,Population Mitotic Cells (%),[6],40%
same,Population Normal (%),[6],93%
same,Population Pyknosed Nuclei (%),[6],7%
same,Population Tubulin-Different-Phenotype (%),[6],10%
same,Total Cell Count,[6],63
same,Population Apoptotic (%),[7],57%
same,Population Fragmented Nuclei (%),[7],37%
same,Population Healthy Nuclei (%),[7],48%
same,Population Hoechst High Intensity Objects (%),[7],12%
same,Population Membrane Permeable-Phenotype (%),[7],16%
same,Population Mitochondria Different-Phenotype (%),[7],21%
same,Population Mitotic Cells (%),[7],42%
same,Population Normal (%),[7],87%
same,Population Pyknosed Nuclei (%),[7],13%
same,Population Tubulin-Different-Phenotype (%),[7],74%
same,Total Cell Count,[7],156
same,Population Apoptotic (%),[8],58%
same,Population Fragmented Nuclei (%),[8],18%
same,Population Healthy Nuclei (%),[8],64%
same,Population Hoechst High Intensity Objects (%),[8],1%
same,Population Membrane Permeable-Phenotype (%),[8],13%
same,Population Mitochondria Different-Phenotype (%),[8],17%
same,Population Mitotic Cells (%),[8],41%
same,Population Normal (%),[8],98%
same,Population Pyknosed Nuclei (%),[8],17%
same,Population Tubulin-Different-Phenotype (%),[8],22%
same,Total Cell Count,[8],72
same,Population Apoptotic (%),[9],60%
same,Population Fragmented Nuclei (%),[9],29%
same,Population Healthy Nuclei (%),[9],60%
same,Population Hoechst High Intensity Objects (%),[9],9%
same,Population Membrane Permeable-Phenotype (%),[9],26%
same,Population Mitochondria Different-Phenotype (%),[9],4%
same,Population Mitotic Cells (%),[9],40%
same,Population Normal (%),[9],90%
same,Population Pyknosed Nuclei (%),[9],9%
same,Population Tubulin-Different-Phenotype (%),[9],27%
same,Total Cell Count,[9],111
same,Population Apoptotic (%),[10],50%
same,Population Fragmented Nuclei (%),[10],18%
same,Population Healthy Nuclei (%),[10],76%
same,Population Membrane Permeable-Phenotype (%),[10],18%
same,Population Mitotic Cells (%),[10],50%
same,Population Pyknosed Nuclei (%),[10],4%
same,Population Tubulin-Different-Phenotype (%),[10],30%
same,Total Cell Count,[10],101
same,Population Apoptotic (%),[11],83%
same,Population Fragmented Nuclei (%),[11],44%
same,Population Healthy Nuclei (%),[11],50%
same,Population Hoechst High Intensity Objects (%),[11],22%
same,Population Membrane Permeable-Phenotype (%),[11],15%
same,Population Mitochondria Different-Phenotype (%),[11],2%
same,Population Mitotic Cells (%),[11],16%
same,Population Normal (%),[11],77%
same,Population Pyknosed Nuclei (%),[11],4%
same,Population Tubulin-Different-Phenotype (%),[11],61%
same,Total Cell Count,[11],179
same,Population Apoptotic (%),[12],33%
same,Population Fragmented Nuclei (%),[12],32%
same,Population Healthy Nuclei (%),[12],64%
same,Population Hoechst High Intensity Objects (%),[12],6%
same,Population Membrane Permeable-Phenotype (%),[12],20%
same,Population Mitochondria Different-Phenotype (%),[12],3%
same,Population Mitotic Cells (%),[12],66%
same,Population Normal (%),[12],93%
same,Population Pyknosed Nuclei (%),[12],3%
same,Population Tubulin-Different-Phenotype (%),[12],53%
same,Total Cell Count,[12],99
